Columns and labels:
[1] = Acid dissociation constant pKa2; assay type: physicochemical
In short: (§1)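 Potentiometric titration of 10^-3 M solutions of trans-[Pt(OH)₂(L)(L')], made from the corresponding dinitrato compounds, with standardized NaOH (9.5×10^-4 M); pKa values were taken from the pH titration curves.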

[2] = Solubility in water by sequential addition; assay type: physicochemical
In short: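 Water was added to the compound in sequential portions, with 15 min agitation after each addition. Solubility was taken as the point at which the solution was no longer clear.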

A2780 [3] = assay: Concentration required to inhibit growth of the human ovarian cancer A2780 cells by 50% after 96h exposure; assay type: functional, cell-based
CH1 [4] = assay: Concentration required to inhibit growth of the human ovarian cancer CH1 cells by 50% after 96h exposure; assay type: functional, cell-based
41M [5] = assay: Concentration required to inhibit growth of the human ovarian cancer 41M cells by 50% after 96h exposure; assay type: functional, cell-based
[6] = Hydrolysis rate constant of the compound; assay type: ADME
CH1 [7] = assay: Resistance factor was determined as ratio of resistance to that of sensitivity of CH1 cells after 96h exposure to compound; assay type: functional, cell-based; settings: Homo sapiens
41M [8] = assay: Resistance factor was determined as ratio of resistance to that of sensitivity of 41M cells after 96h exposure to compound; assay type: functional, cell-based; settings: Homo sapiens
A2780 [9] = assay: Resistance factor was determined as ratio of resistance to that of sensitivity of A2780 cells after 96h exposure to compound; assay type: functional, cell-based; settings: Homo sapiens
[10] = Acid dissociation constant pKa1; assay type: physicochemical; in short: as §1

| Substance | S [2] | k1 [6] | IC50 (41M [5]) | RF (CH1 [7]) | RF (41M [8]) | further results |
| --- | --- | --- | --- | --- | --- | --- |
| trans-[Pt(OAc)2(NH3)2] | 21 mg/mL | – | – | – | – | pKa [1]: 7.08 |
| CISPLATIN [listing 1 of 2 here] | – | – | – | 6.7 | 6.1 | – |
| CISPLATIN [listing 2 of 2 here] | – | 0.0000518 s⁻¹ | 1.4 µM | – | – | – |
| trans-[Pt(OAc)2(NH3)(iquin)] [listing 1 of 2 here] | – | – | – | 0.37 | 0.26 | RF (A2780 [9]): 1.69 |
| [PtCl(dien)] | – | 0.000065 s⁻¹ | – | – | – | – |
| trans-[Pt(OAc)2(py)2] [listing 2 of 2 here] | – | – | – | 0.22 | 0.32 | RF (A2780 [9]): 0.9 |
| trans-[Pt(OAc)2(NH3)(quin)] [listing 2 of 2 here] | – | – | – | 0.48 | 1 | RF (A2780 [9]): 1.46 |

Continued, in another order:

| S [2] | k1 [6] | Substance | IC50 (41M [5]) | RF (CH1 [7]) | RF (41M [8]) | further results |
| --- | --- | --- | --- | --- | --- | --- |
| 1.6 mg/mL | 3.7e-07 s⁻¹ | trans-[Pt(OAc)2(NH3)(quin)] [listing 1 of 2 here] | 22 µM | – | – | IC50 (A2780 [3]): 13 µM; IC50 (CH1 [4]): 17 µM |
| – | < 1e-08 s⁻¹ | CARBOPLATIN | – | – | – | – |
| – | 0.00019 s⁻¹ | TRANSPLATIN | – | – | – | – |
| 15 mg/mL | 3.2e-07 s⁻¹ | trans-[Pt(OAc)2(py)2] [listing 1 of 2 here] | 14 µM | – | – | IC50 (A2780 [3]): 12.8 µM; IC50 (CH1 [4]): 19 µM |
| 5.2 mg/mL | 7.4e-07 s⁻¹ | trans-[Pt(OAc)2(NH3)(iquin)] [listing 2 of 2 here] | 22 µM | – | – | pKa [1]: 6.92; IC50 (A2780 [3]): 13 µM; pKa [10]: 3.78; IC50 (CH1 [4]): 20 µM |

Source: ChEMBL document CHEMBL1143654, “Enhancement of aqueous solubility and stability employing a trans acetate axis in trans planar amine platinum compounds while maintaining the biological profile” (J Med Chem, 2005)
